ChEMBL document CHEMBL4011648, “Adamantyl Antiestrogens with Novel Side Chains Reveal a Spectrum of Activities in Suppressing Estrogen Receptor Mediated Activities in Breast Cancer Cells” (J Med Chem, 2017)
Active and inactive are the calls of the source. The calls are words filed in the database; no cut-off is given here.

Legend:
MCF7 [1] = test: Antiproliferative activity against ER-positive human MCF7 cells at 3 uM after 6 days by WST-1 assay; format: functional
In short: (§1)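 MCF-7 cells (ATCC), 6-day compound exposure; viability by WST-1 absorbance at 450 nm, expressed relative to vehicle-treated controls. Run in triplicate; 3 μM single-concentration screen values are averages of two to three independent experiments. Dose-response curves give IC50.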

Estrogen receptor [2] = target: T1, Estrogen receptor (Homo sapiens, UniProt P03372); test: Displacement of [3H]estradiol from full-length human ERalpha receptor by scintillation counting
T1 sequence (P03372 whole entry): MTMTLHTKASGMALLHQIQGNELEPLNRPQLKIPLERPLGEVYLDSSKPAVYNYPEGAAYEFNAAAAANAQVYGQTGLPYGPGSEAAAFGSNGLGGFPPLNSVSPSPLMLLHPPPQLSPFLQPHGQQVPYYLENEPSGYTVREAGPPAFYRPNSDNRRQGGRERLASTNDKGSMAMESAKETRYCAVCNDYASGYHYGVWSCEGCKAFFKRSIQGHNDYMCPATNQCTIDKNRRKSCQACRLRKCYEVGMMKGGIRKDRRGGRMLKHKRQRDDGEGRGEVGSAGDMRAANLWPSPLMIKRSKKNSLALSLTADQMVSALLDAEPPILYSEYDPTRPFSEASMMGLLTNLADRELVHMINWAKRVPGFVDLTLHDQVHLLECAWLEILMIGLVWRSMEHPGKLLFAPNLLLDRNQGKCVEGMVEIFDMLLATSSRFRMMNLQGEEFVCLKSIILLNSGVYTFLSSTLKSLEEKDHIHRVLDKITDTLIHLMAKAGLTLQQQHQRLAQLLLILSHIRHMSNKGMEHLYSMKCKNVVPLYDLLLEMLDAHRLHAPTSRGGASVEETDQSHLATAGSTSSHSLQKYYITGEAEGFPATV

MDA-MB-231 = test: Antiproliferative activity against ERalpha-negative human MDA-MB-231 cells at 3 uM after 6 days by WST-1 assay; format: functional, cell-based
In short: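 ERα-negative MDA-MB-231 breast cancer cells screened for proliferation with compound at 3 μM; WST-1 read-out at 450 nm after 6 days, relative to vehicle.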

[3] = target: T2, Estrogen receptor (Homo sapiens) (UniProt P03372); test: Displacement of [3H]estradiol from full-length human ERalpha receptor by scintillation counting relative to estradiol
T2 sequence (whole entry): T1 sequence (P03372 whole entry)

[4] = target: T2, Estrogen receptor (Homo sapiens); test: Downregulation of ER-alpha levels in ER-positive human MCF-7 cells at 3 uM after 24 hrs by in-cell Western assay
Estrogen receptor [5] = target: T1, Estrogen receptor; test: Downregulation of human ERalpha in human MCF-7 cells after 24 hrs by in-cell Western immunoassay method; format: cell-based
In short: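 MCF-7 cells at 3000 cells/well treated 24 h (3 μM screen or dose-response); formaldehyde-fixed, Triton-permeabilized, stained with rabbit HC-20 anti-ERα overnight at 4 °C, IR secondary plus Cell Tag 700 normalization; in-cell Western imaging, ERα relative to vehicle, average of at least three independent experiments.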

MCF7 [6] = test: Antiproliferative activity against ER-positive human MCF7 cells after 6 days by WST-1 assay; format: functional, cell-based; conditions: MCF7, 144 h; in short: as §1
Estrogen receptor [7] = target: T1, Estrogen receptor; test: Downregulation of ERalpha in human MCF-7 cells assessed as reduction of estradiol-induced GREB1 mRNA levels after 24 hrs by RT-PCR method; format: cell-based
In short: (§2)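 MCF-7 cells in full medium (5% FBS) with 3 × 10−10 M E2, treated 24 h across a concentration range; TRIzol RNA, reverse transcription, SYBR green qPCR for GREB1, PgR or pS2 normalized to 36B4, fold change versus vehicle; mean ± SD of at least two independent experiments in triplicate.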

Estrogen receptor [8] = target: T1, Estrogen receptor; test: Downregulation of ERalpha in human MCF-7 cells assessed as reduction of estradiol-induced pS2 mRNA levels after 24 hrs by RT-PCR method; format: cell-based; in short: as §2
[9] = target: T2, Estrogen receptor (Homo sapiens); test: Downregulation of human ERalpha in human MCF-7 cells at 3 x 10^-8 M after 24 hrs by Western blot method; format: cell-based
In short: (§3)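 MCF-7 cells treated 24 h at 3 × 10−10, 3 × 10−8 or 3 × 10−6 M; whole-cell extracts with protease/phosphatase inhibitors, 10% SDS-PAGE, nitrocellulose, probed with anti-ERα F10 and β-actin; ERα given as percent of vehicle.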

[10] = target: T2, Estrogen receptor (Homo sapiens); test: Downregulation of human ERalpha in human MCF-7 cells at 3 x 10^-6 M after 24 hrs by Western blot method; format: cell-based; in short: as §3
Estrogen receptor [11] = target: T1, Estrogen receptor; test: Downregulation of ERalpha in human MCF-7 cells assessed as reduction of estradiol-induced PgR mRNA levels after 24 hrs by RT-PCR method; format: cell-based; in short: as §2
[12] = target: T2, Estrogen receptor (Homo sapiens); test: Downregulation of human ERalpha in human MCF-7 cells at 3 x 10^-10 M after 24 hrs by Western blot method; format: cell-based; in short: as §3

Compound	Ki (Estrogen receptor [2]) [nM]	RBA [3] [%]	Activity [4]	Activity (MCF7 [1])	Activity (MDA-MB-231)	also measured
CCCCOC(=O)/C=C/c1ccc(C(=C2C3CC4CC(C3)CC2C4)c2ccc(O)cc2)cc1	1.8	11	Active	40%	inactive	–
O=C(/C=C/c1ccc(C(=C2C3CC4CC(C3)CC2C4)c2ccc(O)cc2)cc1)NCC(F)(F)F	1.33	15	inactive	–	inactive	–
O=C(/C=C/c1ccc(C(=C2C3CC4CC(C3)CC2C4)c2ccc(O)cc2)cc1)OCCCO	–	28	inactive	–	inactive	–
CC(C)CCCCCOC(=O)/C=C/c1ccc(C(=C2C3CC4CC(C3)CC2C4)c2ccc(O)cc2)cc1	7.1	2.8	Active	–	inactive	–
O=C(/C=C/c1ccc(C(=C2C3CC4CC(C3)CC2C4)c2ccc(O)cc2)cc1)N(CCO)CCO	0.13	115	–	–	inactive	–
CCC(=C(c1ccc(O)cc1)c1ccc(/C=C/C(=O)O)cc1)c1ccccc1	–	–	–	–	inactive	–
CCOC(=O)/C=C/c1ccc(C(=C2C3CC4CC(C3)CC2C4)c2ccc(O)cc2)cc1	3.3	13	inactive	–	inactive	–
O=C(/C=C/c1ccc(C(=C2C3CC4CC(C3)CC2C4)c2ccc(O)cc2)cc1)NCCCCCO	0.65	31	–	Active	inactive	–
O=C(/C=C/c1ccc(C(=C2C3CC4CC(C3)CC2C4)c2ccc(O)cc2)cc1)OCCCCO	0.45	44	Active	–	inactive	–
O=C(/C=C/c1ccc(C(=C2C3CC4CC(C3)CC2C4)c2ccc(O)cc2)cc1)NCCCCO	0.36	56	–	Active	inactive	–
NC(=O)/C=C/c1ccc(C(=C2C3CC4CC(C3)CC2C4)c2ccc(O)cc2)cc1	0.27	71	inactive	–	inactive	–
O=C(/C=C/c1ccc(C(=C2C3CC4CC(C3)CC2C4)c2ccc(O)cc2)cc1)OCCO	–	54	inactive	–	inactive	–
CN(CCO)C(=O)/C=C/c1ccc(C(=C2C3CC4CC(C3)CC2C4)c2ccc(O)cc2)cc1	–	–	–	–	inactive	–
N#C/C=C/c1ccc(C(=C2C3CC4CC(C3)CC2C4)c2ccc(O)cc2)cc1	1.4	14	Active	inactive	inactive	–
CCCCCC(=O)/C=C/c1ccc(C(=C2C3CC4CC(C3)CC2C4)c2ccc(O)cc2)cc1	1.7	12	–	–	inactive	–
CCCNS(=O)(=O)/C=C/c1ccc(C(=C2C3CC4CC(C3)CC2C4)c2ccc(O)cc2)cc1	0.38	52	Active	Active	inactive	–
COC(=O)/C=C/c1ccc(C(=C2C3CC4CC(C3)CC2C4)c2ccc(O)cc2)cc1	–	46	inactive	–	inactive	–
CCCCN(C)C(=O)/C=C/c1ccc(C(=C2C3CC4CC(C3)CC2C4)c2ccc(O)cc2)cc1	–	28	inactive	inactive	inactive	–
O=C(O)/C=C/c1ccc(C(=C2C3CC4CC(C3)CC2C4)c2ccc(O)cc2)cc1	0.4	51	Active	Active	inactive	IC50 (Estrogen receptor [5]): 17 nM; IC50 (Estrogen receptor [7]): 500 nM; IC50 (Estrogen receptor [8]): 500 nM; IC50 (MCF7 [6]): 31 nM; Activity [9]: Active; Activity [10]: Active; IC50 (Estrogen receptor [11]): 500 nM; Activity [12]: Active

The next lines start with results.

Ki (Estrogen receptor [2]) [nM]	RBA [3] [%]	Activity [4]	Compound	Activity (MCF7 [1])	Activity (MDA-MB-231)	also measured
0.18	109	Active	O=C(/C=C/c1ccc(C(=C2C3CC4CC(C3)CC2C4)c2ccc(O)cc2)cc1)NCCO	24%	inactive	IC50 (Estrogen receptor [5]): 5.6 nM; IC50 (MCF7 [6]): 2.4 nM
–	47	–	O=C(/C=C/c1ccc(C(=C2C3CC4CC(C3)CC2C4)c2ccc(O)cc2)cc1)NCCCO	30%	inactive	IC50 (Estrogen receptor [5]): 0.53 nM; IC50 (Estrogen receptor [7]): 50 nM; IC50 (Estrogen receptor [8]): 50 nM; IC50 (MCF7 [6]): 1.9 nM; Activity [9]: Active; Activity [10]: Active; IC50 (Estrogen receptor [11]): 50 nM; Activity [12]: Active
0.35	57	–	CN(C)CCNC(=O)/C=C/c1ccc(C(=C2C3CC4CC(C3)CC2C4)c2ccc(O)cc2)cc1	–	inactive	–
0.57	35	Active	NCCNC(=O)/C=C/c1ccc(C(=C2C3CC4CC(C3)CC2C4)c2ccc(O)cc2)cc1	Active	inactive	–
1.1	18	–	CCCNC(=O)/C=C/c1ccc(C(=C2C3CC4CC(C3)CC2C4)c2ccc(O)cc2)cc1	Active	inactive	–
–	28	Active	CCCCNC(=O)/C=C/c1ccc(C(=C2C3CC4CC(C3)CC2C4)c2ccc(O)cc2)cc1	Active	inactive	–
0.74	27	–	CCCCCNC(=O)/C=C/c1ccc(C(=C2C3CC4CC(C3)CC2C4)c2ccc(O)cc2)cc1	Active	inactive	–
–	54	Active	NCCCNC(=O)/C=C/c1ccc(C(=C2C3CC4CC(C3)CC2C4)c2ccc(O)cc2)cc1	Active	inactive	–
–	–	Active	NCCCCNC(=O)/C=C/c1ccc(C(=C2C3CC4CC(C3)CC2C4)c2ccc(O)cc2)cc1	–	inactive	–
